Only a sample is shown.
Apaf1 activ – activators of human Apaf-1 apoptosome. O14727. Apaf-1 apoptosome caspase-3 activation, DEVD-Rh110 fluorescence; active compounds read low. activity change, negative = activation, % at 20 µM. 330,000 tested, 0.31% active;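 active = activity change at or below -40% at 20 µM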
Target sequence (O14727 whole entry, looked up): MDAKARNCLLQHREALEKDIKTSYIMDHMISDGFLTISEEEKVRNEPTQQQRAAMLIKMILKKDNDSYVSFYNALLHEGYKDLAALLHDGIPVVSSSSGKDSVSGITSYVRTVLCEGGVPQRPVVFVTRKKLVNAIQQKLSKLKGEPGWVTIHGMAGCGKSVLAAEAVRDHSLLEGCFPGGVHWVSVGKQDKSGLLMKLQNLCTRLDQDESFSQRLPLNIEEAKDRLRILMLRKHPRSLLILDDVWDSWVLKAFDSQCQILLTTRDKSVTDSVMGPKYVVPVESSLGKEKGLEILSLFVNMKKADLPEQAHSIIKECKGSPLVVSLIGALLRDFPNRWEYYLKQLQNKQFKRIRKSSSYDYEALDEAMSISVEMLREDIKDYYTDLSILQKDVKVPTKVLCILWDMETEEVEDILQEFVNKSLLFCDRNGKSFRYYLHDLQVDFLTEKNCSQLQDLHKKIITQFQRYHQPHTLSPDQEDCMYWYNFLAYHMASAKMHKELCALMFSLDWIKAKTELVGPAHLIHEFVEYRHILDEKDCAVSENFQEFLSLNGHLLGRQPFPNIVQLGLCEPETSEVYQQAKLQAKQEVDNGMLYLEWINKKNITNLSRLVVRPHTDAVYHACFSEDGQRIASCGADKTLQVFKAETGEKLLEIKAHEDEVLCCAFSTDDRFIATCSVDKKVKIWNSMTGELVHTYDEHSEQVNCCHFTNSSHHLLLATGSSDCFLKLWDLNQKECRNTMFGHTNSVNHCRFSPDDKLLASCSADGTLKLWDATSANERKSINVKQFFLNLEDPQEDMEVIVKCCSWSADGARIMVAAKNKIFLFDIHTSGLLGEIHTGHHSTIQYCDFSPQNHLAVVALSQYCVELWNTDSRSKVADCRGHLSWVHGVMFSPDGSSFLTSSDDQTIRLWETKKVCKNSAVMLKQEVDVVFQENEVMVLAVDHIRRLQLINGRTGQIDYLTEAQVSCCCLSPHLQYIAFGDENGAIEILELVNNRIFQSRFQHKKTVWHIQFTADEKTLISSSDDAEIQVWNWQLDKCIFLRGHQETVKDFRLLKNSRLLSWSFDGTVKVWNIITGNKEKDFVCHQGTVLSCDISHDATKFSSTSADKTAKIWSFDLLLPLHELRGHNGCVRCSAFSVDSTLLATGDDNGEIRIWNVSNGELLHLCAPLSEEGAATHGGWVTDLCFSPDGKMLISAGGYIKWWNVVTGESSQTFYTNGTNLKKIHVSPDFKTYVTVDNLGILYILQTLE
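System: Reconstituted apoptosome of Apaf-1, cytochrome c, caspase-9, procaspase-3 | Reagent: dATP, cytochrome c, and (Z-DEVD)2-Rh110 caspase-3 substrate | Times: 30 min compound preincubation and 50 min reaction, both room temperature | Detection: Caspase-3-released Rh110 fluorescence, 540 nm emission, 480 nm excitation | Measure: Caspase-3 activity via Apaf-1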
Rh110 act interf – Rh110 signal interference in Apaf-1 activator counter-screen; Rh110 fluorescence interference, quenched caspase reaction, Ex480/Em540; shares compounds with Apaf1 activ; fluorescence interference (activity change), % at 20 µM, hits read low; 980 tested, under 10 active; AID 504616;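 active = mean activity change at or below -40% when tested at 20 µM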
Apaf-1 act conf – Apaf-1 (human) activation, single-dose confirmed | reconstituted apoptosome caspase-3 activity, DEVD-Rh110 fluorescence; active compounds read low | shares compounds with Apaf1 activ | activity change, negative = activation, % at 20 µM | AID 504617 | 980 tested, 5% active;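 active = mean activity change at or below -40%, meaning activation of 40% or more, at 20 µM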
Active calls of the source: *.

Results for Nc1c2c(nc3ccccc13)CCCC2 ?
Apaf1 activ: -4

What do the screens show for `CCN(CC)CCOc1ccc(/C(=C(/Cl)c2ccccc2)c2ccccc2)cc1`?
Apaf1 activ: 66

What do the screens show for `CCCCNc1c(-c2ccc(SC3CCCCC3)cc2)nc2cnccn12`?
Apaf1 activ: 42

Results for CC1=NN(c2ccc(C(=O)O)cc2)C(=O)/C1=C/c1ccc(-c2ccccc2F)o1 ?
Apaf1 activ: 58

What do the screens show for `COc1ccc(CNC(=O)CNS(=O)(=O)c2ccc(Cl)cc2)cc1`?
Apaf1 activ: -177*; Rh110 act interf: 7; Apaf-1 act conf: 14

What do the screens show for `COC(=O)c1ccccc1NC1=C/C(=N\S(=O)(=O)c2cccs2)c2ccccc2C1=O`?
Apaf1 activ: 92

How did CN(C)c1cccc2cccc(N(C)C)c12 do in these assays?
Apaf1 activ: 89

How did Cc1[nH]n(-c2ccccc2)c(=O)c1C(c1ccc(C(=O)O)cc1)c1c(C)[nH]n(-c2ccccc2)c1=O do in these assays?
Apaf1 activ: 71

What do the screens show for `O=C(NCC1CCCO1)c1ccc(Br)s1` (stereo not drawn)?
Apaf1 activ: -522*; Rh110 act interf: 0; Apaf-1 act conf: 11

Results for c1ccc([C@H]2CNCCN2CCc2cccc3ccccc23)cc1 ?
Apaf1 activ: 55

What do the screens show for `CCOC(=O)c1[nH]c2ccc(OC)cc2c1NC(=O)c1nonc1C`?
Apaf1 activ: -144*; Rh110 act interf: 2; Apaf-1 act conf: 2

How did C[C@H](O)CC(=O)O do in these assays?
Apaf1 activ: -8

Results for O=C(COC(=O)c1cc(Cl)ccc1Cl)NCCN1C(=O)CSC1=O ?
Apaf1 activ: 43

How did Cc1cc(C)n2nc(N)c(N=Nc3ccccc3)c2n1 do in these assays?
Apaf1 activ: -4

What do the screens show for `Oc1ccc(N=Cc2ccc(O)c(O)c2)cc1`?
Apaf1 activ: 75

How did O=C1c2ccccc2-c2nnc(-c3ccccc3)cc21 do in these assays?
Apaf1 activ: 71

Results for COc1cccc(-c2sc3ccc(OC)cc3c2-c2ccc(OCCN(C)C)cc2)c1 ?
Apaf1 activ: 75

What do the screens show for `O=C1c2ccccc2C(=O)C1(O)O`?
Apaf1 activ: 68

How did CN1C[C@H](C(=O)N[C@]2(C)O[C@@]3(O)[C@@H]4CCCN4C(=O)[C@H](Cc4ccccc4)N3C2=O)CC2c3cccc4[nH]cc(c34)C[C@H]21 (stereo partly drawn) do in these assays?
Apaf1 activ: 10

How did COCCN1C(=S)N[C@@H](c2cccc(F)c2)C(C(=O)OC)=C1C do in these assays?
Apaf1 activ: 57

What do the screens show for `C#CCOCCOCCOCCNc1nc(N2CCN(C(=O)CCCCCCCCCCNC(=O)Cn3cc(CCCCCN)nn3)CC2)nc(N2CCN(C(=O)CCCCCCCCCCNC(=O)Cn3cc(C[C@@H](C)O)nn3)CC2)n1`?
Apaf1 activ: 71

How did COC(=O)CCC(=O)OC1(C)C(=O)C=C2C=C(C3CC3)N(CC(C)C)C=C2C1=O (stereo not drawn) do in these assays?
Apaf1 activ: 53

Results for O=C(Cn1nc(-c2ccccc2Cl)ccc1=O)Nc1ccccc1-c1ccccc1 ?
Apaf1 activ: 56

Results for O=S(=O)(NCC(Nc1ccccc1)c1ccccc1)c1ccc(Cl)cc1 (stereo not drawn) ?
Apaf1 activ: -245*; Rh110 act interf: 8; Apaf-1 act conf: 18

Results for COC(=O)c1ccc(COC(=O)CCS(=O)(=O)c2ccc(C)cc2)cc1 ?
Apaf1 activ: -53*; Rh110 act interf: 7; Apaf-1 act conf: 14

Results for CCSc1ccc2c(c1)N(CCCN1CCN(C)CC1)c1ccccc1S2 ?
Apaf1 activ: 57

How did CCN1CCN(c2ccc(NC(=O)CCc3c(C)nc4c(-c5ccccc5)c(C)nn4c3C)cc2)CC1 do in these assays?
Apaf1 activ: 48

What do the screens show for `CCOC(=O)CC1C(=O)NCCN1C(=O)c1sc2ccccc2c1Cl` (stereo not drawn)?
Apaf1 activ: -260*; Rh110 act interf: -2; Apaf-1 act conf: 12

Results for CCN1CCN(Cc2ccc(NC(=O)c3cc(NC(=O)c4cc5cccc(OC)c5o4)cc(OC)c3)cc2C(F)(F)F)CC1 ?
Apaf1 activ: 63

Results for COc1cccc2sc(N(CCN(C)C)C(=O)c3ccc4c(c3)CCCC4)nc12 ?
Apaf1 activ: 50

What do the screens show for `Oc1ccc(NCc2ccccc2OCc2ccccc2F)cc1`?
Apaf1 activ: 92

How did N#Cc1ccccc1NC(=O)CN1CCN(Cc2ccccc2)CC1 do in these assays?
Apaf1 activ: -42*; Rh110 act interf: 19; Apaf-1 act conf: 11

What do the screens show for `Cc1c(CCOC(=O)C2C3CC4CC(C3)CC2C4)sc[n+]1CC(=O)c1ccc(Br)cc1` (stereo not drawn)?
Apaf1 activ: 50

Results for CC(C)(C)NC(=O)c1cc(-c2ccc3c(c2)OCO3)nc2ccccc12 ?
Apaf1 activ: -71*; Rh110 act interf: 4; Apaf-1 act conf: 1

Results for Oc1ccccc1CNc1cccc2cccnc12 ?
Apaf1 activ: 95

Results for COc1cc2sc3cc(NCC[C@@H]4CCCN4C)ccc3c(=O)c2cc1OC ?
Apaf1 activ: 55

Results for COc1cc(OC)c(OC)cc1/C=N/N(C)c1ccccc1 ?
Apaf1 activ: -78*; Rh110 act interf: 55; Apaf-1 act conf: 18

What do the screens show for `CCN(CC)C(=O)CSC(=Nc1ccccc1F)NC#N`?
Apaf1 activ: -52*; Rh110 act interf: 18; Apaf-1 act conf: 11

What do the screens show for `COc1ccc(CCn2c(N)c(C(=O)NCc3ccco3)c3nc4ccccc4nc32)cc1OC`?
Apaf1 activ: 63

Results for O=C(COc1ccc(-c2ccccc2)cc1)NNC(=O)Nc1ccc(F)cc1F ?
Apaf1 activ: -54*; Rh110 act interf: 4; Apaf-1 act conf: 16

How did O=C(CCCCCn1c(=O)[nH]c2ccsc2c1=O)N1CCN(C2CCCCC2)CC1 do in these assays?
Apaf1 activ: -387*; Rh110 act interf: 0; Apaf-1 act conf: 2

How did C#CCOCCOCCOCCNc1nc(N2CCN(C(=O)CCCCCCCCCCNC(=O)[C@H](CCCCN)n3cc(CCO)nn3)CC2)nc(N2CCN(C(=O)CCCCCCCCCCNC(=O)[C@@H]([C@H](C)O)n3cc(C)nn3)CC2)n1 do in these assays?
Apaf1 activ: 59

What do the screens show for `CC(C)c1nc(SCC(=O)c2c[nH]c3ccccc23)n[nH]1`?
Apaf1 activ: -41*; Rh110 act interf: 1; Apaf-1 act conf: 6

Results for COc1ccc(N2CCN(C(=O)c3ccc(COc4ccc5c(C)cc(=O)oc5c4)cc3)CC2)cc1 ?
Apaf1 activ: 58

How did Cc1ccc(NC2=C/C(=N\S(=O)(=O)c3cccs3)c3ccccc3C2=O)c(C)c1 do in these assays?
Apaf1 activ: 95
